# Measurements reported in ChEMBL document CHEMBL1681746, “N-benzylimidazole carboxamides as potent, orally active stearoylCoA desaturase-1 inhibitors” (Bioorg Med Chem Lett, 2011).
# What was measured:
# Acyl-CoA desaturase 1 [1] = biological target: T1, Acyl-CoA desaturase 1 (Rattus norvegicus, UniProt P07308); experiment: Inhibition of rat liver SCD1 using [3H]-stearoylCoA
# T1 sequence (P07308 whole entry): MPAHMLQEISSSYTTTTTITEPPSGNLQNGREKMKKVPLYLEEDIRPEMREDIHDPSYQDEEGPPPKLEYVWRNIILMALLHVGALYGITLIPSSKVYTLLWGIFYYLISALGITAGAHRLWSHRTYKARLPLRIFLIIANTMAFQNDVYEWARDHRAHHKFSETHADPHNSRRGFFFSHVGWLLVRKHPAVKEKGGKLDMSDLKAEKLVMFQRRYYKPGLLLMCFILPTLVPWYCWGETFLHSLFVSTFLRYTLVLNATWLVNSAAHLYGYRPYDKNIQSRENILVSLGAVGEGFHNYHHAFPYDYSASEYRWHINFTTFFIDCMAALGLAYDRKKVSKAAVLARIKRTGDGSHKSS
# [2] = Intrinsic clearance in human liver microsomes assessed per mg of protein; assay type: ADME, Microsome
# [3] = Clearance in rat; assay type: ADME, organism-based; conditions: in vivo
# [4] = Volume of distribution at steady state in rat; assay type: ADME, organism-based; conditions: in vivo, read-out: Vdss
# Stearoyl-CoA desaturase = biological target: T2, Stearoyl-CoA desaturase (Homo sapiens, UniProt O00767); experiment: Inhibition of human SCD1
# T2 sequence (O00767 whole entry): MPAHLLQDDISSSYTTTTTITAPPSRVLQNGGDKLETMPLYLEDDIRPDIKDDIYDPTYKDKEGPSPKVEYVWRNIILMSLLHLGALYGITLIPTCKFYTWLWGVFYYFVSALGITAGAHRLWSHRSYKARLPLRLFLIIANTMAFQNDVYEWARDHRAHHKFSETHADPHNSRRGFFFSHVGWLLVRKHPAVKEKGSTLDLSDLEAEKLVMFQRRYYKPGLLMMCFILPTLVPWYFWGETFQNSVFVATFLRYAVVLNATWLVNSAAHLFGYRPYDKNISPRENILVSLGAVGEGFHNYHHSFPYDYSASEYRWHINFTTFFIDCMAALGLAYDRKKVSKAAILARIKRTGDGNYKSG
# Procedure, shortened: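 Orthogonal assay using tritiated stearoylCoA substrate and human liver microsomes as enzyme source; IC₅₀ determined.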
# Acyl-CoA desaturase 1 [5] = biological target: T1, Acyl-CoA desaturase 1; experiment: Inhibition of rat liver SCD1 assessed as formation of deuterated oleoylCoA by HTMS assay
# Procedure, shortened: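 Rat liver microsomes as enzyme source. RapidFire high-throughput mass spectrometry quantitates deuterated oleoylCoA formed from deuterated stearoylCoA substrate.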
# [6] = Apparent permeability of the compound by PAMPA; assay type: ADME
# [7] = Intrinsic clearance in rat liver microsomes assessed per mg of protein; assay type: ADME, Microsome
# CYP1A2 = biological target: T3, CYP1A2 (Homo sapiens, UniProt P05177); experiment: Inhibition of CYP1A2 at 3 uM; assay type: ADME
# T3 sequence (P05177 whole entry): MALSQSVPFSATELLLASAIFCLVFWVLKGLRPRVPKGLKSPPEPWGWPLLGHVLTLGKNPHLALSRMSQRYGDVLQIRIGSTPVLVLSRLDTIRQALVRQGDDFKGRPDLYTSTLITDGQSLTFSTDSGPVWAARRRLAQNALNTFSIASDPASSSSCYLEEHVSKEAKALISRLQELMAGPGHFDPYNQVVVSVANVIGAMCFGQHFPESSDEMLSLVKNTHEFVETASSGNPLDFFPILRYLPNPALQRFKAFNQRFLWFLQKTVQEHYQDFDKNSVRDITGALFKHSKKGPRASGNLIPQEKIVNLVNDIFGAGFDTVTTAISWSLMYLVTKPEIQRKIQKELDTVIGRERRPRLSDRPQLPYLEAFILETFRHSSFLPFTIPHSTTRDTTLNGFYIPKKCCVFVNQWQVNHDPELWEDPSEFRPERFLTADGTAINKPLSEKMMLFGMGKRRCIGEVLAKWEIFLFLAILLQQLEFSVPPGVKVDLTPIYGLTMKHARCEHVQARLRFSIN
# Procedure, shortened: (§1)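 Percent inhibition of each CYP isoform (1A2, 2C9, 2D6, 3A4) measured at […] test concentration.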
# CYP2C9 = CYP2C9 (Homo sapiens, UniProt P11712); experiment: Inhibition of CYP2C9 at 3 uM; assay type: ADME; procedure, shortened: as §1
# CYP2D6 = CYP2D6 (Homo sapiens, UniProt P10635); experiment: Inhibition of CYP2D6 at 3 uM; assay type: ADME; procedure, shortened: as §1
# CYP3A4 = CYP3A4 (Homo sapiens, UniProt P08684); experiment: Inhibition of CYP3A4 at 3 uM; assay type: ADME; procedure, shortened: as §1
# hERG = hERG (Homo sapiens, UniProt Q12809); experiment: Displacement of [3H]-dofetilide from human ERG at 10 uM; conditions: probe [3H]-dofetilide
# Procedure, shortened: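 Dofetilide binding assay; percent inhibition measured at […] test concentration.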
# Cytochrome P450 1A2 = biological target: T4, Cytochrome P450 1A2 (Homo sapiens, UniProt P05177); experiment: Inhibition of CYP1A2; assay type: ADME
# T4 sequence (P05177 whole entry): T3 sequence (P05177 whole entry)
# [8] = Half life in po dosed in rat; assay type: ADME, organism-based; conditions: in vivo
# [9] = Oral bioavailability in rat; assay type: ADME, organism-based; conditions: in vivo
# Cytochrome P450 2C9 = Cytochrome P450 2C9 (Homo sapiens, UniProt P11712); experiment: Inhibition of CYP2C9; assay type: ADME
# Cytochrome P450 2D6 = Cytochrome P450 2D6 (Homo sapiens, UniProt P10635); experiment: Inhibition of CYP2D6; assay type: ADME
# Cytochrome P450 3A4 = Cytochrome P450 3A4 (Homo sapiens, UniProt P08684); experiment: Inhibition of CYP3A4; assay type: ADME
# Cytochrome P450 2C19 = Cytochrome P450 2C19 (Homo sapiens, UniProt P33261); experiment: Inhibition of CYP2C19; assay type: ADME
# [10] = biological target: Voltage-gated inwardly rectifying potassium channel KCNH2 (Homo sapiens, UniProt Q12809); experiment: Inhibition of human ERG by patch clamp assay
# [11] = Genotoxicity in Salmonella Typhimurium by Ames test; assay type: toxicity; conditions: salmonella enterica subsp. enterica serovar typhimurium
# Plasma [12] = experiment: Drug level in Sprague-Dawley rat plasma at 1 mg/kg, po; assay type: ADME, organism-based; design: dose 1 mg/kg, route oral; conditions: in vivo
# Procedure, shortened: (§2)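 Sprague–Dawley rats, n = 8 per dose group, fasted 20 h, then LEFA diet 24 h. Next day given po doses of 1, 10 or 30 mg/kg in 0.5% methylcellulose. Total drug concentration measured in plasma sampled 3 h post dose.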
# Plasma [13] = experiment: Free plasma concentration in Sprague-Dawley rat plasma at 1 mg/kg, po; assay type: ADME, organism-based; design: dose 1 mg/kg, route oral; conditions: in vivo
# Plasma [14] = experiment: Drug level in Sprague-Dawley rat plasma at 10 mg/kg, po; assay type: ADME, organism-based; design: dose 10 mg/kg, route oral; conditions: in vivo; procedure, shortened: as §2
# Plasma [15] = experiment: Free plasma concentration in Sprague-Dawley rat plasma at 10 mg/kg, po; assay type: ADME, organism-based; design: dose 10 mg/kg, route oral; conditions: in vivo
# Plasma [16] = experiment: Drug level in Sprague-Dawley rat plasma at 30 mg/kg, po; assay type: ADME, organism-based; design: dose 30 mg/kg, route oral; conditions: in vivo; procedure, shortened: as §2
# Plasma [17] = experiment: Free plasma concentration in Sprague-Dawley rat plasma at 30 mg/kg, po; assay type: ADME, organism-based; design: dose 30 mg/kg, route oral; conditions: in vivo
# Rattus norvegicus [18] = experiment: Reduction of desaturation index in low essential fatty acid diet model of Sprague-Dawley rat plasma at 30 mg/kg, po after 3 hrs; assay type: functional; design: scale not given: the % may be the effect or the level left
# Procedure, shortened: (§3)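 Sprague–Dawley rats, n = 8 per dose group, fasted 20 h, then fed low essential fatty acid (LEFA) diet for 24 h. Next day dosed po in 0.5% methylcellulose vehicle. Plasma taken 3 h post dose. Stearic and oleic acid extracted from plasma and quantitated by LC/MS. DI = total oleic:stearic acid ratio; % reduction relative to vehicle group.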
# Rattus norvegicus [19] = experiment: Reduction of desaturation index in low essential fatty acid diet model of Sprague-Dawley rat plasma at 10 mg/kg, po after 3 hrs; assay type: functional; design: scale not given: the % may be the effect or the level left; procedure, shortened: as §3
# Rattus norvegicus [20] = experiment: Reduction of desaturation index in low essential fatty acid diet model of Sprague-Dawley rat plasma at 1 mg/kg, po after 3 hrs; assay type: functional; design: scale not given: the % may be the effect or the level left; procedure, shortened: as §3
# Rattus norvegicus [21] = experiment: Reduction of desaturation index in po dosed low essential fatty acid diet model of Sprague-Dawley rat plasma after 3 hrs; assay type: functional, organism-based; procedure, shortened: as §3
# Rattus norvegicus [22] = experiment: Toxicity in low essential fatty acid diet model of Sprague-Dawley rat ocular tissue assessed as red eye formation at 1 to 30 mg/kg, po after 27 hrs; assay type: organism-based; design: dose 1-30 mg/kg, route oral; conditions: in vivo
# Procedure, shortened: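 LEFA-diet Sprague–Dawley rats (n = 8/group) dosed po in 0.5% methylcellulose with plasma sampled at 3 h. Animals then held for observation. Ocular tissues (red eyes) assessed at 27 h post-dose.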
# Chain of CYP2C9 (P11712 whole entry): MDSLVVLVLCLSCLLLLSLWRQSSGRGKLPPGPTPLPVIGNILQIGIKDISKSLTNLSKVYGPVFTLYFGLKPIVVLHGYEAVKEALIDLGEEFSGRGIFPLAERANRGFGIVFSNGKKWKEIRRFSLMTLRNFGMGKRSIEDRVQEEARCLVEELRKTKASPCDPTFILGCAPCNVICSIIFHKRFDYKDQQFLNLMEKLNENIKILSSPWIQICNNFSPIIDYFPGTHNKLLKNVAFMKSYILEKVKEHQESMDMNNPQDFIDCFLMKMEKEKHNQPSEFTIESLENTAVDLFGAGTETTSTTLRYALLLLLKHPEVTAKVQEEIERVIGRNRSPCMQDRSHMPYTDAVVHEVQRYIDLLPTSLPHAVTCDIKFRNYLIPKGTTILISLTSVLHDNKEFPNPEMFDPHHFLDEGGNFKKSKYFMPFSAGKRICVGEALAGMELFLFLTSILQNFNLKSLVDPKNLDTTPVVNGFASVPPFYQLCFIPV
# Chain of Cytochrome P450 2C9 (P11712 whole entry): as above
# Chain of Cytochrome P450 2D6 (P10635 whole entry): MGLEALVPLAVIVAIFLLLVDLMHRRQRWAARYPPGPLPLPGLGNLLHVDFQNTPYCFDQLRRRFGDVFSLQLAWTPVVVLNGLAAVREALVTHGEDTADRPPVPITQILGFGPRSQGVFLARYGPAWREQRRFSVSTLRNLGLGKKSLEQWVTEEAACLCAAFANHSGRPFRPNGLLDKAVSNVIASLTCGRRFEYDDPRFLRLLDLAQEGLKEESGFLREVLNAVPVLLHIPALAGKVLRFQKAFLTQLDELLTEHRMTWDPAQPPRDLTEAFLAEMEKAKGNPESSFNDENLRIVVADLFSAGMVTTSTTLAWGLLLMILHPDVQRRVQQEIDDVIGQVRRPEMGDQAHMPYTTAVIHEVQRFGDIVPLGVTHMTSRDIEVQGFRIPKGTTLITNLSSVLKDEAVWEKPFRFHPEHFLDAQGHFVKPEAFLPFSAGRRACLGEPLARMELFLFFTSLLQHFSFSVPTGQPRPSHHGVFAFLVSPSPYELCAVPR
# Chain of CYP2D6 (P10635 whole entry): as above
# Chain of Voltage-gated inwardly rectifying potassium channel KCNH2 (Q12809 whole entry): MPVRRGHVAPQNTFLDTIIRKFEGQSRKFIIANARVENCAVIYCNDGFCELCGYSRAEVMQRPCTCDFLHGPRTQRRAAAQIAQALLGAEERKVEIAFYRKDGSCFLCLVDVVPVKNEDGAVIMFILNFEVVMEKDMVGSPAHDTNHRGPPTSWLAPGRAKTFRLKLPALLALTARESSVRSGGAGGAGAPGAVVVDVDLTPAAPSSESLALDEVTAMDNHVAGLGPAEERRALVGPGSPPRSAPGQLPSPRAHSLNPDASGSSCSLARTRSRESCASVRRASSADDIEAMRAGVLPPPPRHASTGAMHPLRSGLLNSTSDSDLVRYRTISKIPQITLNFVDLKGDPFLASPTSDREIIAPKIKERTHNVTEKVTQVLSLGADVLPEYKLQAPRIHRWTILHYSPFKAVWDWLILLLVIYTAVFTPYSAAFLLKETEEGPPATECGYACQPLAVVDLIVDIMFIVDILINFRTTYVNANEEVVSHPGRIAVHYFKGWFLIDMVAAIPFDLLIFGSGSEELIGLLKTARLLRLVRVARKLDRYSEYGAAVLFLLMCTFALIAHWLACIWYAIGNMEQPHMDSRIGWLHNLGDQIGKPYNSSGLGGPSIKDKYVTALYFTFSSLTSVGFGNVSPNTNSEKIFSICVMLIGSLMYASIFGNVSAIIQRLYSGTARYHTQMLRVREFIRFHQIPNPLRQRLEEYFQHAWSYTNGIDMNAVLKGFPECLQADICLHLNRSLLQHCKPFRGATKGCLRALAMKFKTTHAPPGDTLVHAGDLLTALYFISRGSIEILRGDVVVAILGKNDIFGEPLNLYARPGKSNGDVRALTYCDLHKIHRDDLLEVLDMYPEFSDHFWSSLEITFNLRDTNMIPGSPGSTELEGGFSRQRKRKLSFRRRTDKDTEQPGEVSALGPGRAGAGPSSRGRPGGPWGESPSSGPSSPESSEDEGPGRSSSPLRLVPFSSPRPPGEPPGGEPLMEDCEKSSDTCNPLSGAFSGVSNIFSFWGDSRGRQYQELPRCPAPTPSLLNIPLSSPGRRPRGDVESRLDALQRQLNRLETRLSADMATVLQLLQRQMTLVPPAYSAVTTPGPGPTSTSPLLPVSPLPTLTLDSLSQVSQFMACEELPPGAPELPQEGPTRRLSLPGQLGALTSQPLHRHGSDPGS
# Chain of hERG (Q12809 whole entry): as above
# Chain of Cytochrome P450 3A4 (P08684 whole entry): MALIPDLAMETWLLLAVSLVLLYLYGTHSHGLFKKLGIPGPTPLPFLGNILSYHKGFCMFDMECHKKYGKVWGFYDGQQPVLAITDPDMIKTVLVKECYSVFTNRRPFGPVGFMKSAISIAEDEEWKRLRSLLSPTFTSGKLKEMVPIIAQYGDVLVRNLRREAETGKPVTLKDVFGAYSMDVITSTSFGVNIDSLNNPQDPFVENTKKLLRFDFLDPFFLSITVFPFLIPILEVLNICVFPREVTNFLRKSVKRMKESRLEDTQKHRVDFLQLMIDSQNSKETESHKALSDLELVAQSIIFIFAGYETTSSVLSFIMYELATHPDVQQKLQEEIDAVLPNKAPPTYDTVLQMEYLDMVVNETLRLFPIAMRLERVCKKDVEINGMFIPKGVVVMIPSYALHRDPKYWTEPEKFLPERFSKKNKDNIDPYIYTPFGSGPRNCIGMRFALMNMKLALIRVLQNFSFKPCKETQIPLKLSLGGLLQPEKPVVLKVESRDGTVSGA
# Chain of CYP3A4 (P08684 whole entry): as above
# Chain of Cytochrome P450 2C19 (P33261 whole entry): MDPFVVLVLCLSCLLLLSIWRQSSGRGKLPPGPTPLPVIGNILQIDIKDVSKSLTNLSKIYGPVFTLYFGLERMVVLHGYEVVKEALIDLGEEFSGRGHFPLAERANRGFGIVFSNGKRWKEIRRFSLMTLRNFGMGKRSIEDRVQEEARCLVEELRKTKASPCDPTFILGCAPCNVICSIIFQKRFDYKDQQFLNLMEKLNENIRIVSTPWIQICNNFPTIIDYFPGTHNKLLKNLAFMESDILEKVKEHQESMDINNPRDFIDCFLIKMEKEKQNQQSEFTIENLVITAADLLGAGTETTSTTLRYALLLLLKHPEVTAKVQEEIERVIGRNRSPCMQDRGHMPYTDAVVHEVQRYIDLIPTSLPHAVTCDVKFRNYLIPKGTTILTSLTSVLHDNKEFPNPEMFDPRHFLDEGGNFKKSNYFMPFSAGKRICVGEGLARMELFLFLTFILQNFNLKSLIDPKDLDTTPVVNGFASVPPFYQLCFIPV
smiles,measurement,setting,value
Cn1ccc(NC(=O)c2cn(CCc3ccccc3Cl)cn2)n1,IC50,Acyl-CoA desaturase 1 [1],126 nM
Cn1ccc(NC(=O)c2ncn(Cc3cccc(C(F)(F)F)c3)n2)n1,IC50,Acyl-CoA desaturase 1 [1],113 nM
Cn1ccc(NC(=O)c2cn(Cc3ccc(Cl)c(C(F)(F)F)c3)nn2)n1,IC50,Acyl-CoA desaturase 1 [1],33 nM
same,microsomal CLint,[2],< 8 µL/min/mg
same,clearance,[3],641 mL/min/kg
same,Vd,[4],10.2 L/kg
Cn1ccc(NC(=O)c2cn(Cc3cccc(OC(F)(F)F)c3)cn2)n1,IC50,Acyl-CoA desaturase 1 [1],32 nM
same,IC50,Stearoyl-CoA desaturase,88 nM
Cn1ccc(NC(=O)c2ccn(Cc3cccc(C(F)(F)F)c3)n2)n1,IC50,Acyl-CoA desaturase 1 [1],2140 nM
Cn1ccc(NC(=O)c2cn(Cc3cccc(C(F)(F)F)c3)cn2)n1,IC50,Acyl-CoA desaturase 1 [1],11 nM
same,microsomal CLint,[2],< 8 µL/min/mg
same,clearance,[3],463 mL/min/kg
same,Vd,[4],8.1 L/kg
Cc1c(C(=O)N=C(N)N)ncn1Cc1ccc(Cl)cc1,IC50,Acyl-CoA desaturase 1 [5],68 nM
same,IC50,Acyl-CoA desaturase 1 [1],94 nM
same,IC50,Stearoyl-CoA desaturase,217 nM
same,Papp,[6],2.6 ×10⁻⁶ cm/s
same,microsomal CLint,[7],74.1 µL/min/mg
same,microsomal CLint,[2],15.5 µL/min/mg
same,inhibition at 3 µM,CYP1A2,< 1%
same,inhibition at 3 µM,CYP2C9,< 1%
same,inhibition at 3 µM,CYP2D6,< 1%
same,inhibition at 3 µM,CYP3A4,< 1%
same,inhibition at 10 µM,hERG,64%
Cn1ncc(NC(=O)c2cn(Cc3cccc(C(F)(F)F)c3)cn2)n1,IC50,Acyl-CoA desaturase 1 [1],25 nM
CC(=O)NCCNC(=O)c1cn(Cc2ccc(F)c(C(F)(F)F)c2)cn1,IC50,Acyl-CoA desaturase 1 [1],2750 nM
Cn1ccc(NC(=O)c2cn(CC3(CC4CC4)CCC3)cn2)n1,IC50,Acyl-CoA desaturase 1 [1],101 nM
Cn1ccc(NC(=O)c2cn(Cc3cccc(Cl)c3)cn2)n1,IC50,Acyl-CoA desaturase 1 [1],57 nM
Cc1c(C(=O)Nc2ccn(C)n2)ncn1Cc1cccc(C(F)(F)F)c1,IC50,Cytochrome P450 1A2,> 30000 nM
same,IC50,Acyl-CoA desaturase 1 [1],11.8 nM
same,microsomal CLint,[7],< 18 µL/min/mg
same,microsomal CLint,[2],< 8 µL/min/mg
same,clearance,[3],43 mL/min/kg
same,Vd,[4],4.5 L/kg
same,half-life,[8],2.3 h
same,bioavailability,[9],52%
same,IC50,Cytochrome P450 2C9,> 30000 nM
same,IC50,Cytochrome P450 2D6,> 30000 nM
same,IC50,Cytochrome P450 3A4,> 30000 nM
same,IC50,Cytochrome P450 2C19,> 30000 nM
same,IC50,[10],28900 nM
same,Activity,[11],Non-toxic
same,Drug uptake,Plasma [12],56.8 ng/mL
same,Cp(f),Plasma [13],17.6 nM
same,Drug uptake,Plasma [14],1703 ng/mL
same,Cp(f),Plasma [15],533.5 nM
same,Drug uptake,Plasma [16],6491 ng/mL
same,Cp(f),Plasma [17],2035 nM
same,Activity,Rattus norvegicus [18],84%
same,Activity,Rattus norvegicus [19],85%
same,Activity,Rattus norvegicus [20],55%
same,Activity,Rattus norvegicus [21],Dose-dependent effect
same,Activity,Rattus norvegicus [22],Toxic
Cn1cnc(NC(=O)c2cn(Cc3ccc(Cl)c(C(F)(F)F)c3)cn2)n1,IC50,Acyl-CoA desaturase 1 [1],63 nM
Cn1ccc(NC(=O)c2cn(Cc3ccc(Cl)c(C(F)(F)F)c3)cn2)n1,IC50,Acyl-CoA desaturase 1 [1],16 nM
Cn1ccc(NC(=O)c2cnn(Cc3ccc(Cl)c(C(F)(F)F)c3)c2)n1,IC50,Acyl-CoA desaturase 1 [1],63 nM
same,microsomal CLint,[2],25.9 µL/min/mg
same,clearance,[3],30 mL/min/kg
same,Vd,[4],0.7 L/kg
same,half-life,[8],1.3 h
same,bioavailability,[9],66%
